{"source": "ChEMBL document CHEMBL4680093", "about": "(J Med Chem, 2016)", "key": {"[1]": {"assay": "Metabolic stability in mouse liver microsomes assessed as compound remaining after 30 mins", "format": "ADME, Microsome", "settings": "read-out: Stabilty"}, "[2]": {"assay": "Reduction in nonfasting blood glucose level in C57BL/6-Lep^ob (ob/ob) mouse at 20 mg/kg, po dosed once daily for 25 days and co-treated with 300 mg/kg. po QD for 25 days metformin relative to control", "parameters": "scale not given: the % may be the effect or the level left", "settings": "time 25 day"}, "[3]": {"assay": "Oral bioavailability in rat at 5 mg/kg", "format": "ADME, organism-based", "settings": "in vivo", "in_short": "(§1)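 Single-dose PK study. The iv dose was given in 10% hydroxypropyl-β-cyclodextrin and the oral dose in 0.5% methylcellulose/1% Tween80. Mouse and rat received 1 mg/kg iv and 5 mg/kg po. Dog received 0.5 mg/kg iv and 4 mg/kg po. CL, Vss, t1/2, AUC, Cmax, tmax and F were derived.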"}, "[4]": {"assay": "Ratio of unbound Cmax in mouse plasma at 10 mg/kg, po measured after 2 hrs post dose to IC50 for human ERG expressed in CHO cells", "format": "ADME, organism-based", "settings": "in vivo"}, "[5]": {"assay": "Inhibition of PDE3 (unknown origin)", "parameters": "species or system Homo sapiens"}, "[6]": {"target": "T1, Mineralocorticoid receptor (Homo sapiens, UniProt P08235)", "T1 sequence (P08235 whole entry)": "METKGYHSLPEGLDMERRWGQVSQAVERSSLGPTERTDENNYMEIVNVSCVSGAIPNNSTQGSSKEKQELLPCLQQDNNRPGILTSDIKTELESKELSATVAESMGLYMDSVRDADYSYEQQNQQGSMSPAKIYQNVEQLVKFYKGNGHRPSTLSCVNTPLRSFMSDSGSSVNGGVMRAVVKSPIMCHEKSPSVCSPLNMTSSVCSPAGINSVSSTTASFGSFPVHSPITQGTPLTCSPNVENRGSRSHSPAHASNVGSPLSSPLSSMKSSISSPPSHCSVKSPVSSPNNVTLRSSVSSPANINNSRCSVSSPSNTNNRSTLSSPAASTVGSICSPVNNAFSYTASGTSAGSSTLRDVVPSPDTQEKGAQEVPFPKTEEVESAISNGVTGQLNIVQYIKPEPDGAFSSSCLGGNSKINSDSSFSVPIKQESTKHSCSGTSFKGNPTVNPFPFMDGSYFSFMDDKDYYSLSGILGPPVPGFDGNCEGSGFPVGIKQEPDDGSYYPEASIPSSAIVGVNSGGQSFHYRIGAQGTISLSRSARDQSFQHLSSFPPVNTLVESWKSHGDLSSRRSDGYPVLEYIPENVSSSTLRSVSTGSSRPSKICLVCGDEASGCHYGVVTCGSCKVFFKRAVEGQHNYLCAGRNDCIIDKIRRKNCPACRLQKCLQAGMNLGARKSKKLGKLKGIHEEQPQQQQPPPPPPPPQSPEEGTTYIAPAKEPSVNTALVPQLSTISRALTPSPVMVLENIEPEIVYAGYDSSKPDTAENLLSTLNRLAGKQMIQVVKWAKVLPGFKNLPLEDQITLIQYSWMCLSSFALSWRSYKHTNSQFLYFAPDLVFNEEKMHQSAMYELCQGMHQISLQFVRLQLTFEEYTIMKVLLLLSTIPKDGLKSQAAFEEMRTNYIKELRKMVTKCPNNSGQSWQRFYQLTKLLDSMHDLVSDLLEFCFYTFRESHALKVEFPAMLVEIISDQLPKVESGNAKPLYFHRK", "assay": "Antagonist activity at mineralocorticoid receptor (unknown origin)"}, "[7]": {"assay": "Cmax in rat at 5 mg/kg, po", "format": "ADME, organism-based", "parameters": "route oral, dose 5 mg/kg", "settings": "in vivo"}, "[8]": {"assay": "In-vivo inhibition of 11beta-HSD1 activity in C57BL/6 mouse liver assessed as reduction in cortisone to-cortisol conversion at 10 mg/kg, po measured after 2 hrs by ELISA", "format": "functional", "settings": "C57BL/6, Liver"}, "[9]": {"assay": "Toxicity in male mouse during 4-week repeated once daily oral-dose toxicity study", "settings": "in vivo, time 4 weeks", "in_short": "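Mice of both sexes were dosed orally once daily for 4 weeks at 40, 100, 250 and 625 mg/kg. Toxicity was assessed and the NOAEL determined.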"}, "[10]": {"assay": "Oral bioavailability in dog at 4 mg/kg", "format": "ADME, organism-based, Canis lupus familiaris", "settings": "in vivo", "in_short": "as §1"}, "[11]": {"assay": "Ratio of drug level in adipose tissue to plasma of mouse at 10 mg/kg, po measured after 2 hrs post dose", "format": "ADME, organism-based", "in_short": "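C57BL/6 mice received a single oral dose of 10 mg/kg in 0.5% methylcellulose/1% Tween80. Animals were sacrificed 2 h post-dose. Compound was measured in brain, liver, adipose and plasma (nmol/g), and tissue/plasma ratios were calculated.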"}, "Homo sapiens": {"species_on_record": "Homo sapiens", "assay": "Selectivity index, ratio of IC50 for human 11beta-HSD2 to IC50 for human 11beta-HSD1"}, "Mus musculus": {"test_system": "Mus musculus", "assay": "In-vivo inhibition of 11beta-HSD1 activity in C57BL/6 mouse epididymal fat assessed as reduction in cortisone to-cortisol conversion at 3 to 30 mg/kg, po measured after 2 to 6 hrs by ELISA", "format": "functional, organism-based", "settings": "Epididymal fat pad, dose 3-30 mg/kg, time 2-6 hrs", "in_short": "(§2)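 Male C57BL/6 mice dosed orally once at 3, 10 or 30 mg/kg in sterile water containing 0.5% methylcellulose and 1% Tween80, then sacrificed at 2 or 6 h. Liver and epididymal fat pads incubated ex vivo in culture medium containing cortisone. Cortisol formed was measured by ELISA and reported as % inhibition versus vehicle.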"}, "Glucocorticoid receptor": {"target": "T2, Glucocorticoid receptor (Homo sapiens, UniProt P04150)", "T2 sequence (P04150 whole entry)": "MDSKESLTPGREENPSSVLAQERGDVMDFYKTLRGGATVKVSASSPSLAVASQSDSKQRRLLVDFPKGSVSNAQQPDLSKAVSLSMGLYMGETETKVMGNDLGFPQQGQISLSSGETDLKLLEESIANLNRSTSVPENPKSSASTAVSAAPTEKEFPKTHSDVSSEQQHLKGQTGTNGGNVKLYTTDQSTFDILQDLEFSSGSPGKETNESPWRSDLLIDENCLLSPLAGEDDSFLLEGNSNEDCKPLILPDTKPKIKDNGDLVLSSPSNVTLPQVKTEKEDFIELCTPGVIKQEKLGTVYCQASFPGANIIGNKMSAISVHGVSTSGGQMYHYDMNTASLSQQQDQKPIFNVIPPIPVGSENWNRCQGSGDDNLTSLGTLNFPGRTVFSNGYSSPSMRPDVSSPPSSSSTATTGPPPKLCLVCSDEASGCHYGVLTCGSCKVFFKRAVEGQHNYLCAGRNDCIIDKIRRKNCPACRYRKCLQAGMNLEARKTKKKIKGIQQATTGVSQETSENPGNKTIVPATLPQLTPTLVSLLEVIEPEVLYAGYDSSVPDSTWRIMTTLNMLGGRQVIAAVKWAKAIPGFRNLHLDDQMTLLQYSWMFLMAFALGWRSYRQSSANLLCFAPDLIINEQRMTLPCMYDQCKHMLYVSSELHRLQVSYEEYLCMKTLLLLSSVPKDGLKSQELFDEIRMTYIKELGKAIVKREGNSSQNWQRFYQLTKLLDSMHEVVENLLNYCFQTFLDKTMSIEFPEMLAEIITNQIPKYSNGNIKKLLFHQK", "assay": "Agonist activity at glucocorticoid receptor (unknown origin)"}, "[12]": {"assay": "In-vivo inhibition of 11beta-HSD1 activity in C57BL/6 mouse liver assessed as reduction in cortisone to-cortisol conversion at 10 mg/kg, po measured after 6 hrs by ELISA", "format": "functional", "settings": "C57BL/6, Liver", "in_short": "as §2"}}, "note": "pEC50, pIC50: −log10 of the molar value.", "data": [{"smiles": "C[C@@H]1CN(c2ccc(S(C)(=O)=O)cc2F)CCN1c1nccc(C(=O)NC2C3CC4CC2CC(O)(C4)C3)n1", "note": "(stereo not given in full)", "values": [{"measurement": "remaining at 0.5 h", "setting": "[1]", "result": 98, "unit": "%"}, {"measurement": "Activity", "setting": "[2]", "result": 33, "unit": "%"}, {"measurement": "bioavailability", "setting": "[3]", "result": 60, "unit": "%"}, {"measurement": "Ratio", "setting": "[4]", "result": "> 30"}, {"measurement": "pIC50", "setting": "[5]", "result": 5.27}, {"measurement": "pEC50", "setting": "[6]", "result": "< 5.30"}, {"measurement": "Cmax", "setting": "[7]", "result": 1020, "unit": "ng/mL"}, {"measurement": "inhibition in vivo at 10 mg/kg", "setting": "[8]", "result": 86, "unit": "%"}, {"measurement": "NOAEL at 672 h", "setting": "[9]", "result": 625, "unit": "mg/kg"}, {"measurement": "bioavailability", "setting": "[10]", "result": 98, "unit": "%"}, {"measurement": "Kp at 2 h", "setting": "[11]", "result": 0.62}, {"measurement": "Ratio IC50", "setting": "Homo sapiens", "result": "> 3000"}, {"measurement": "inhibition", "setting": "Mus musculus", "result": "Dose-dependent effect"}, {"measurement": "pEC50", "setting": "Glucocorticoid receptor", "result": "< 5.30"}, {"measurement": "inhibition in vivo at 10 mg/kg", "setting": "[12]", "result": 87, "unit": "%"}]}]}
